In ChEMBL document CHEMBL1122658, “Amnesia-reversal activity of a series of N-[(disubstituted-amino)alkyl] -2-oxo-1-pyrrolidineacetamides, including pramiracetam” (1984):

How the values were obtained:
Assay type in all cases: functional
Conditions in all cases: route intraperitoneal
[1] = test system: Mus musculus; assay: Ability to reverse electroconvulsive shock (ECS) induced amnesia in mice, after administering intraperitoneally, at a dose of 0.31 mg/kg
How it was run: (§1)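 Male CF-1 mice (20-25 g), five groups of 20, trained in one trial on step-through inhibitory avoidance (darkened chamber). ECS given 2 h after training. Test drug or vehicle placebo injected ip 2 h after ECS, 1 h before retention test. Entry into box within 60 s scored as amnesia. % reversal = (drug − base-line ECS+placebo)/(ceiling no-ECS+placebo − base-line) ×100.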

[2] = test system: Mus musculus; assay: Ability to reverse electroconvulsive shock induced amnesia in mice, after administering intraperitoneally at a dose of 5 mg/kg; how it was run: as §1
[3] = test system: Mus musculus; assay: Ability to reverse electroconvulsive shock (ECS) induced amnesia in mice, after administering intraperitoneally, at a dose of 0.63 mg/kg; how it was run: as §1
[4] = test system: Mus musculus; assay: Ability to reverse electroconvulsive shock induced amnesia in mice, after administering intraperitoneally at a dose of 1.25 mg/kg; how it was run: as §1
[5] = test system: Mus musculus; assay: Ability to reverse electroconvulsive shock induced amnesia in mice, after administering intraperitoneally at a dose of 2.5 mg/kg; how it was run: as §1
[6] = test system: Mus musculus; assay: Ability to reverse electroconvulsive shock (ECS) induced amnesia in mice, after administering intraperitoneally, at a dose of 80.0 mg/kg; how it was run: as §1
[7] = test system: Mus musculus; assay: Ability to reverse electroconvulsive shock induced amnesia in mice, after administering intraperitoneally at a dose of 20.0 mg/kg; how it was run: as §1
[8] = test system: Mus musculus; assay: Ability to reverse electroconvulsive shock induced amnesia in mice, after administering intraperitoneally at a dose of 20 mg/kg; how it was run: as §1
[9] = test system: Mus musculus; assay: Ability to reverse electroconvulsive shock (ECS) induced amnesia in mice, after administering intraperitoneally, at a dose of 80 mg/kg; how it was run: as §1
[10] = test system: Mus musculus; assay: Ability to reverse electroconvulsive shock (ECS) induced amnesia in mice, after administering intraperitoneally, at a dose of 5 mg/kg; how it was run: as §1
[11] = test system: Mus musculus; assay: Ability to reverse electroconvulsive shock (ECS) induced amnesia in mice, after administering intraperitoneally, at a dose of 160 mg/kg; how it was run: as §1
[12] = test system: Mus musculus; assay: Ability to reverse electroconvulsive shock (ECS) induced amnesia in mice, after administering intraperitoneally, at a dose of 10.0 mg/kg; how it was run: as §1
[13] = test system: Mus musculus; assay: Compound was evaluated for the ability to reverse electroconvulsive shock (ECS) induced amnesia in mice, after administering intraperitoneally, at a dose of 40 mg/kg; how it was run: as §1

| SMILES | Amnesia reversal [2] [%] | Amnesia reversal [3] [%] | Amnesia reversal [4] [%] | Amnesia reversal [5] [%] | Amnesia reversal [6] [%] | Amnesia reversal [7] [%] | Amnesia reversal [8] [%] | Amnesia reversal [9] [%] | Amnesia reversal [10] [%] | also measured |
| --- | --- | --- | --- | --- | --- | --- | --- | --- | --- | --- |
| CN1CCC[C@H]1c1cccnc1 [NICOTINE] | 0 | 5 | 0 | 5 |  |  |  |  |  | Amnesia reversal [1]: 20% |
| CC(C)N(CCNC(=O)CN1CCCC1=O)C(C)C [PRAMIRACETAM] | 96 | 0 | 30 | 60 | 18 | 82 |  |  |  |  |
| C1CCc2nnnn2CC1.O=C(O)c1cccnc1 | 0 |  |  |  |  |  | 0 | 9 |  |  |
| CC(C)N(CCCNC(=O)CN1CC(c2ccccc2)CC1=O)C(C)C (centres undefined) | 82 | 9 | 0 | 45 | 27 | 55 |  |  |  |  |
| CN(C)CCNC(=O)CN1CCCC1=O.Cl |  |  |  |  |  |  |  |  | 50 |  |
| NC(=O)CN1CC(c2ccccc2)CC1=O (centres undefined) | 15 | 0 | 0 | 0 | 0 | 0 |  |  |  |  |
| CC1CCCC(C)N1CCCNC(=O)CN1C(=O)CCC1(C)C (centres undefined) |  |  |  |  | 50 |  | 58 |  | 25 | Amnesia reversal [11]: 33% |
| CCN(CC)CCNC(=O)CN1CCCC1=O |  |  |  |  |  |  | 46 | 31 | 15 |  |
| CC1CCCC(C)N1CCNC(=O)CN1CC(c2ccccc2)CC1=O (centres undefined) |  | 0 | 10 | 40 |  |  | 44 | 33 | 67 |  |
| CCC1CCC(=O)N1CC(=O)NCCN1C(C)CCCC1C (centres undefined) |  |  |  |  |  |  | 40 | 27 | 27 |  |
| NC(=O)CN1CCC(c2ccccc2)C1=O (centres undefined) | 8 |  |  |  | 33 | 17 |  |  |  |  |
| O=C(CN1CCCC1=O)NCCN1CCCCC1 | 45 | 18 | 64 | 45 | 0 | 0 |  |  |  |  |
| CC(CNC(=O)CN1C(=O)CCC1C)N1CCCCC1 (centres undefined) |  |  |  |  |  |  | 36 | 45 | 18 |  |
| C=C(C)[C@@H]1[C@H]2OC(=O)[C@@H]1[C@]1(O)C[C@H]3OC34C(=O)O[C@H]2[C@@]41C.CC(C)(O)[C@@H]1[C@H]2OC(=O)[C@@H]1[C@]1(O)C[C@H]3OC34C(=O)O[C@H]2[C@@]41C (some centres undefined) [PICROTOXIN] | 5 | 5 | 5 | 5 |  |  |  |  |  | Amnesia reversal [1]: 5% |
| COC(=O)[C@H]1[C@@H](OC(=O)c2ccccc2)C[C@@H]2CC[C@H]1N2C [COCAINE] | 10 | 10 | 10 | 15 |  |  |  |  |  | Amnesia reversal [1]: 15% |
| CC1CCCC(C)N1CCCNC(=O)CN1CCCC1=O (centres undefined) | 50 |  | 25 | 33 | 100 | 55 |  |  |  | Amnesia reversal [11]: 60% |
| CC1CC(C)N(CCCNC(=O)CN2CCCC2=O)C(C)(C)C1 (centres undefined) |  |  |  |  |  |  | 18 | 45 | 9 |  |
| CC(C(=O)NCCCN1C(C)CCCC1C)N1CCCC1=O (centres undefined) | 8 |  |  |  |  | 50 |  | 23 |  | Amnesia reversal [11]: 30% |
| CC1CCCC(C)N1CCNC(=O)CCN1CCCC1=O (centres undefined) | 33 |  |  |  | 17 | 42 |  |  |  |  |
| CC(CNC(=O)CN1CCCC1=O)N1CCCCC1 (centres undefined) |  |  |  |  |  |  | 0 | 0 | 0 |  |
| CC1CCC(=O)N1CC(=O)NCCN1C(C)CCCC1C (centres undefined) |  | 33 | 58 | 67 |  |  | 36 | 0 | 55 |  |
| C[C@H]1CCC[C@H](C)N1CCNC(=O)CN1CCCC1=O |  |  | 45 | 82 | 17 | 25 |  |  | 48 |  |

| SMILES | Amnesia reversal [2] [%] | Amnesia reversal [3] [%] | Amnesia reversal [4] [%] | Amnesia reversal [5] [%] | Amnesia reversal [6] [%] | Amnesia reversal [7] [%] | Amnesia reversal [8] [%] | Amnesia reversal [9] [%] | Amnesia reversal [10] [%] | also measured |
| --- | --- | --- | --- | --- | --- | --- | --- | --- | --- | --- |
| CC(C)N(C)CCNC(=O)CN1CCCC1=O |  |  |  |  |  |  | 0 | 0 | 21 |  |
| CC1CCCC(C)N1CCCNC(=O)CN1CC(c2ccccc2)CC1=O (centres undefined) |  |  |  |  |  |  | 0 | 50 | 0 |  |
| CC1CCC(=O)N1CC(=O)NCCCN1C(C)CCCC1C (centres undefined) |  |  |  |  |  |  | 30 | 10 | 0 |  |
| N[C@@H]1C[C@H]1c1ccccc1.N[C@H]1C[C@@H]1c1ccccc1 [TRANYLCYPROMINE] | 15 |  | 10 | 5 |  |  |  |  |  | Amnesia reversal [12]: 10% |
| CC(C(=O)NCCN1C(C)CCCC1C)N1CCCC1=O (centres undefined) |  |  |  |  |  |  | 42 | 61 | 17 |  |
| CN(C)CCCN1c2ccccc2Sc2ccc(Cl)cc21 [CHLORPROMAZINE] | 0 | 20 | 10 | 0 |  |  |  |  |  | Amnesia reversal [1]: 15% |
| CC1CCCC(C)N1CCNC(=O)CN1CCCCC1=O (centres undefined) | 20 |  |  |  | 60 | 10 |  |  |  |  |
| CC1CCC(=O)N1CC(=O)NCCN(C(C)C)C(C)C (centres undefined) |  |  |  |  |  |  | 0 | 56 | 0 |  |
| CC(C)N(CCCCNC(=O)CN1CCCC1=O)C(C)C | 31 | 0 | 8 | 8 | 15 | 31 |  |  |  |  |
| [Cl-].[Li+] [CHLOROLITHIUM] | 15 | 15 | 10 | 15 |  | 25 |  | 20 |  | Amnesia reversal [12]: 30%; Amnesia reversal [13]: 30% |
| CC1CCCC(C)N1CCNC(=O)CN1C(=O)CCC1(C)C (centres undefined) |  |  |  |  |  |  | 22 | 44 |  | Amnesia reversal [11]: 80% |
| C[C@@H]1CCC[C@H](C)N1CCNC(=O)CN1CCCC1=O | 70 | 10 | 20 | 50 | 10 | 70 |  |  |  |  |
| CCC1CCCC(CC)N1CCCNC(=O)CN1CCCC1=O (centres undefined) |  |  | 0 | 0 | 17 | 42 |  |  | 42 |  |
| CC(C)CN(CCNC(=O)CN1CCCC1=O)CC(C)C | 54 |  | 25 | 33 | 15 | 25 |  |  |  | Amnesia reversal [12]: 25% |
| CCC1CCC(=O)N1CC(=O)NCCN(C(C)C)C(C)C (centres undefined) | 58 | 20 | 20 | 58 |  | 17 |  |  |  | Amnesia reversal [12]: 60% |
| C[C@H](N)Cc1ccccc1 [DEXTROAMPHETAMINE] |  | 15 | 40 |  |  |  |  |  |  | Amnesia reversal [1]: 10% |
| CC(C)N(CCCNC(=O)CN1CCCC1=O)C(C)C | 30 | 0 | 9 | 0 | 30 | 20 |  |  |  |  |
| Cn1c(=O)c2c(ncn2C)n(C)c1=O [CAFFEINE] |  | 5 | 0 | 10 |  |  |  |  | 0 | Amnesia reversal [1]: 10% |
| CC1CCC(=O)N1CC(=O)NCCCN(C(C)C)C(C)C (centres undefined) |  |  |  |  |  |  | 0 | 30 | 40 | Amnesia reversal [11]: 20% |
| COC(=O)C(c1ccccc1)C1CCCCN1 (centres undefined) [METHYLPHENIDATE] | 15 |  | 15 | 10 |  | 15 |  |  |  | Amnesia reversal [12]: 10% |
| CCN(CC)CCNC(=O)CN1CC(c2ccccc2)CC1=O (centres undefined) | 42 | 0 | 0 | 27 | 8 | 0 |  |  |  |  |
| CN(C)CCCNC(=O)CN1CCCC1=O | 31 |  |  |  | 46 | 46 |  |  |  |  |
